# The source made the active and inactive calls.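 How the source made its calls, unless noted: active means viability at or below 30% in both replicate assays; inconclusive means viability at or below 30% in just one of the two assays; inactive means the rest.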
# Tests used:
# [1] = reducers of endogenous Her2 protein level, primary screen, SKBR3 breast tumor cells, AlphaScreen, ATP viability (AID 461;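 active means Her2 level under about 52% in both replicate screens, with viability over 70% of control, limit read from the data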;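 on Her2 level: lower value means less Her2 protein in the cells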;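 on viability: percent of carrier control wells set as 100% viability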); settings: 18-24 h, measured here: SKBR3 viability, ATP luminescence, at 10 µM
# [2] = target: Receptor tyrosine-protein kinase erbB-2 (Homo sapiens) (UniProt P04626); test: as above; settings: 18-24 h, at 10 µM, stronger effect = lower value
# Receptor tyrosine-protein kinase erbB-2 (Homo sapiens), sequence (P04626 whole entry, looked up): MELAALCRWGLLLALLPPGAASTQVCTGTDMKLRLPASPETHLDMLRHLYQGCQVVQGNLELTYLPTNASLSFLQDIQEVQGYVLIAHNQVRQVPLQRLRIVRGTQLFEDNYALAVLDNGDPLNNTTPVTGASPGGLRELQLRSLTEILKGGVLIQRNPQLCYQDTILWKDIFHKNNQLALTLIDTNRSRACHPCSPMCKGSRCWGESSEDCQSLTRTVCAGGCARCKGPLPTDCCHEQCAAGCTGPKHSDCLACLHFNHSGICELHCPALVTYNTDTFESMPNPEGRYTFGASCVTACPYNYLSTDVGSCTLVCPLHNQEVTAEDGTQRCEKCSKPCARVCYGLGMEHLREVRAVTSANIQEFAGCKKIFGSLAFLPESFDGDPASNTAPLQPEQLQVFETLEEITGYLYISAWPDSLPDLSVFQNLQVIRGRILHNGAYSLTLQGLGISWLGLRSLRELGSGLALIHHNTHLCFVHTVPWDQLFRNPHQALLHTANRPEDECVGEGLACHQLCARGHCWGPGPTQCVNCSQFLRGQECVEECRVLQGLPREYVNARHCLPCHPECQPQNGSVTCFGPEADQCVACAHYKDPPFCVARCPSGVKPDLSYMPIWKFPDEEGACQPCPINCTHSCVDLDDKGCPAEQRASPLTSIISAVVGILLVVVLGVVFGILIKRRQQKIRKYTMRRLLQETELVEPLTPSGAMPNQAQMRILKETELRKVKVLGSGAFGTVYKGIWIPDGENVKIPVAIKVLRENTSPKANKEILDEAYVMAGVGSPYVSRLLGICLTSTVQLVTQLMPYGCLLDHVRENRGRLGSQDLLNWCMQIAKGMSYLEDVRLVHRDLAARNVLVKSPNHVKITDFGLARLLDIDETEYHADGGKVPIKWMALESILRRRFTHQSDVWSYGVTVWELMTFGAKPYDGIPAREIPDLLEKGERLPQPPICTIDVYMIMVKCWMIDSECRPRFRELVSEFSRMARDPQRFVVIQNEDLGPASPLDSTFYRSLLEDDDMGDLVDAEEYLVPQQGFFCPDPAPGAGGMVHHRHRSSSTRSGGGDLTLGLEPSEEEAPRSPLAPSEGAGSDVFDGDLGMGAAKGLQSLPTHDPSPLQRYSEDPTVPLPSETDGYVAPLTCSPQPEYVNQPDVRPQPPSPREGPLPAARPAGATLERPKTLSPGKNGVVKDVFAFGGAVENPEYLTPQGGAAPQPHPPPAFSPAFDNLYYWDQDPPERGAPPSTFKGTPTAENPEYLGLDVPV
# [3] = SK-BR-3 cell growth inhibitors, pilot screen, 24 h, human (AID 572;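 active means viability at or below 10% of carrier control in both of two separate runs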;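 further: compound exposure lasted between 18 and 24 h rather than exactly 24 h; 100% = carrier-treated control wells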); settings: SK-BR-3 viability, CellTiter-Glo luminescence, at 10 µM, stronger effect = lower value
# [4] = HUVEC growth inhibition – cell-based, human, primary screen (AID 575); settings: HUVEC proliferation, CellTiter-Glo luminescence, 72 h; at 10 µM; stronger effect = lower value;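 further: 100% = median of untreated cell wells with 0.1% DMSO on each plate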
# In short: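 Test system: primary human umbilical vein endothelial cells; medium: endothelial basal medium with 2% FBS plus growth supplements; dosing: 10 µM compound only; times: 72 h treatment at 37 °C; signal: CTG luminescence; read-out: % viability relative to median vehicle-well signal on each plate; control set: vehicle and MePR control wells; plate: 384-well, collagen-coated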
# [5] = growth inhibitors of H69AR lung tumor, primary screen, human, duplicate replicates (AID 580;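 active means viability at or under a set limit in both replicates, limit being median viability minus 3 SD, cut at about 48% in these data, passing the limit was not always enough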;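 further: 100% = mean luminescence of untreated wells and 0% = no signal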); settings: H69AR lung tumor cells viability, ATP luminescence, 72 h; at 10 µM; stronger effect = lower value
# [6] = reversal of MRP1-mediated doxorubicin resistance, pilot screen, H69AR cells, doxorubicin co-treatment (AID 601;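 active means viability loss from added drug above about 55%, and viability with drug at most 40%, in both replicates, limit read from the data, passing the limit was not always enough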); settings: CellTiter-Glo, 72 h, at 10 µM; for differential viability (reversal): stronger effect = higher value
# [7] = 384-well plate pilot, post-Golgi transport modulator project, inhibition of yeast transport mutant growth (AID 636; in the data active means inhibition above about 31%); settings: absorbance 615 nm, about 18 h, stronger effect = higher value
# [8] = growth suppression of yeast trafficking mutant, preliminary HTS, modulators of trafficking downstream of Golgi apparatus project, 1536-format plate, OD 615 nm (AID 637; in the data active means inhibition above about 30%); settings: yeast transport mutant growth, absorbance 615 nm, 18 h; stronger effect = higher value
# [9] = H69AR cells + 2 uM doxorubicin, measured here: viability with 2 uM doxorubicin, stronger effect = lower value
# [10] = H69AR cells, compound alone cytotoxicity
SMILES,viability [1],Her2 level [2],viability [3],viability [4],viability [5],differential viability (reversal) ([6]; H69AR cells + 2 uM doxorubicin),"viability [6, 9]","viability [6, 10]",inhibition [7],inhibition [8]
CCC(c1nnnn1Cc1ccco1)N(CCc1ccccc1)Cc1cc2cccc(C)c2[nH]c1=O (stereo not given),105%,77.5% (inactive),105% (inactive),69.2% (inactive),62.9% (inactive),-3.2% (inactive),66.1%,62.9%,-5% (inactive),-2.67% (inactive)
COc1ccccc1C(=O)n1nc(-c2ccc(Cl)cc2)nc1N,90%,74.5% (inactive),90% (inactive),78.7% (inactive),71.2% (inactive),-13.7% (inactive),84.9%,71.2%,-5.06% (inactive),-8.5% (inactive)
CCn1c(=O)n(CC(=O)NCc2ccccc2OC)c(=O)c2ccccc21,95%,84% (inactive),95% (inactive),87.5% (inactive),101% (inactive),3.65% (inactive),97.4%,101%,0.92% (inactive),-3.06% (inactive)
C[C@H](NC(=O)Nc1ccccc1F)C(=O)O,100%,96% (inactive),100% (inactive),101% (inactive),100% (inactive),-14.3% (inactive),115%,100%,-3.42% (inactive),4.43% (inactive)
CCOC(=O)c1ccc(S(=O)(=O)Nc2cc(C(C)(C)C)no2)cc1,92%,97% (inactive),92% (inactive),112% (inactive),101% (inactive),-2.06% (inactive),103%,101%,-3.25% (inactive),-3.81% (inactive)
N#CC1(c2ccccc2)CCC(=NO)CC1 (stereo not given),106%,91.5% (inactive),106% (inactive),90.2% (inactive),98.1% (inactive),1.23% (inactive),96.8%,98.1%,-3.7% (inactive),-2.06% (inactive)
O=C(NCCC1=CCCCC1)N[C@@H](Cc1ccccc1)C(=O)O,104%,114% (inactive),104% (inactive),100% (inactive),108% (inactive),14.2% (inactive),93.5%,108%,0.13% (inactive),0.16% (inactive)
CCOc1ccc(-c2nnn(CC(=O)N3CCN(c4ccc(F)cc4)CC3)n2)cc1OCC,111%,102% (inactive),111% (inactive),76% (inactive),81.9% (inactive),-10.1% (inactive),92%,81.9%,-2.93% (inactive),-0.33% (inactive)
COc1cc2c(c(OC)c1)C(c1ccncc1)CC(=O)N2 (stereo not given),89%,96.5% (inactive),89% (inactive),91.7% (inactive),111% (inactive),21.4% (inactive),89.8%,111%,1.73% (inactive),-5.57% (inactive)
COc1cc(-c2noc(-c3cccc(Cl)c3)n2)cc(OC)c1OC,92.5%,86% (inactive),92.5% (inactive),68% (inactive),80.5% (inactive),-10.1% (inactive),90.6%,80.5%,-5.73% (inactive),0.97% (inactive)
CN(C)C(=O)CN(c1ccc(F)c(Cl)c1)S(C)(=O)=O,101%,111% (inactive),101% (inactive),92.7% (inactive),90.8% (inactive),-10.3% (inactive),101%,90.8%,-2.11% (inactive),-7.05% (inactive)
CCOC(=O)C1=C(NC#N)OC(C)=C(C)C1c1ccc(O)cc1 (stereo not given),92.5%,79% (inactive),92.5% (inactive),95.1% (inactive),90.3% (inactive),3.92% (inactive),86.4%,90.3%,0.27% (inactive),0.65% (inactive)
Cc1onc(-c2c(Cl)cccc2Cl)c1C(=O)N1CCc2ccccc21,97%,91.5% (inactive),97% (inactive),68.1% (inactive),61.6% (inactive),-24.3% (inactive),85.9%,61.6%,-0.93% (inactive),2.74% (inactive)
CCN1CCN(C(c2ccc(F)cc2)c2nnnn2Cc2cccs2)CC1 (stereo not given),83%,105% (inactive),83% (inactive),89.4% (inactive),94.9% (inactive),8.46% (inactive),86.4%,94.9%,-1.15% (inactive),-0.17% (inactive)
COc1ccc(C(=O)N2CCN(C3CCC(c4ccccc4)CC3)CC2)cc1OC (stereo not given),108%,93% (inactive),108% (inactive),95.2% (inactive),83% (inactive),-2.52% (inactive),85.6%,83%,-4.16% (inactive),-3.67% (inactive)
CCOC(=O)c1cnc(-n2nc(C)cc2C)nc1Nc1cccc(C(C)=O)c1,87.5%,110% (inactive),87.5% (inactive),95.7% (inactive),88% (inactive),-9.45% (inactive),97.5%,88%,1.32% (inactive),-4.35% (inactive)

SMILES,viability [1],Her2 level [2],viability [3],viability [4],viability [5],differential viability (reversal) ([6]; H69AR cells + 2 uM doxorubicin),"viability [6, 9]","viability [6, 10]",inhibition [7],inhibition [8]
CCn1c(NCc2ccc(N(C)C)cc2)nc2ccccc21,84.5%,87.5% (inactive),84.5% (inactive),101% (inactive),97.9% (inactive),11.2% (inactive),86.7%,97.9%,-2.03% (inactive),-1.5% (inactive)
Cc1cc(O)c(C2(C(F)(F)F)NCCNC2=O)cc1C (stereo not given),100%,96% (inactive),100% (inactive),99.5% (inactive),98.8% (inactive),7.08% (inactive),91.7%,98.8%,-4.61% (inactive),-0.32% (inactive)
CCc1ccc2nc(NC(=O)CSCc3c(C)noc3C)sc2c1,88.5%,110% (inactive),88.5% (inactive),52.5% (inactive),87.2% (inactive),-10.5% (inactive),97.6%,87.2%,-0.67% (inactive),-7.54% (inactive)
COCc1cc(C)c2c(N)c(C#N)sc2n1,88%,100% (inactive),88% (inactive),91.5% (inactive),99.6% (inactive),15.3% (inactive),84.3%,99.6%,-1.32% (inactive),-2.55% (inactive)
COc1ccccc1OCc1ccc(C(=O)OCC2CCCO2)o1 (stereo not given),97.5%,112% (inactive),97.5% (inactive),106% (inactive),100% (inactive),0.33% (inactive),99.8%,100%,-5.39% (inactive),-3.27% (inactive)
CN=Cc1cc(-c2ccccc2)sc1O,82%,102% (inactive),82% (inactive),102% (inactive),90% (inactive),13% (inactive),77%,90%,0.41% (inactive),32.7% (active)
COc1ccc(CCNC(=O)c2cnc3scc(C)n3c2=O)cc1OC,78%,89% (inactive),78% (inactive),90.4% (inactive),94.8% (inactive),1.87% (inactive),92.9%,94.8%,-6.27% (inactive),2% (inactive)
O=[n+]1c2c(n([O-])c3c1CCCC3)CCCC2,108%,91% (inactive),108% (inactive),93.9% (inactive),88.6% (inactive),-8.33% (inactive),96.9%,88.6%,-0.65% (inactive),7.38% (inactive)
O=C(Nc1ccc2c(c1)OCCO2)c1ccco1,83%,106% (inactive),83% (inactive),78.7% (inactive),86.5% (inactive),6.8% (inactive),79.7%,86.5%,2.47% (inactive),-5.08% (inactive)
CCOC(=O)CC(=O)CSc1[nH]c(=O)cc(C)c1C#N,87.5%,106% (inactive),87.5% (inactive),99.3% (inactive),108% (inactive),4.69% (inactive),104%,108%,-4.8% (inactive),-0.16% (inactive)
CC(=O)NCCn1ccc2ccccc21,117%,106% (inactive),117% (inactive),96.4% (inactive),91.7% (inactive),-3.84% (inactive),95.5%,91.7%,-4.13% (inactive),3.93% (inactive)
COc1ccc(OC)c(-c2nnc(SCC(=O)NC3CCCCC3)o2)c1,93.5%,99.5% (inactive),93.5% (inactive),96.2% (inactive),98.5% (inactive),6.21% (inactive),92.2%,98.5%,0% (inactive),-13.4% (inactive)
O=C(CN1C(=O)c2ccccc2C1=O)NCC1COc2ccccc2O1 (stereo not given),98%,110% (inactive),98% (inactive),95.1% (inactive),102% (inactive),5.31% (inactive),97.1%,102%,2.11% (inactive),12.5% (inactive)
CC(=O)c1c(C)nc(C)nc1NC(=O)Cc1ccccc1,106%,102% (inactive),106% (inactive),93.9% (inactive),93.9% (inactive),-6.36% (inactive),100%,93.9%,-5% (inactive),-3.55% (inactive)
CCc1ccc(NC(=O)C2CC(=O)N(C(C)C)C2)cc1 (stereo not given),111%,104% (inactive),111% (inactive),100% (inactive),90.8% (inactive),-3.8% (inactive),94.6%,90.8%,-4.13% (inactive),-2.46% (inactive)
CCc1ccc(NC(=O)CSc2nnc(Cc3cccn3C)n2-c2ccc(OC)cc2)cc1,86%,75% (inactive),86% (inactive),61.1% (inactive),95.6% (inactive),-4.31% (inactive),99.9%,95.6%,1.03% (inactive),4.5% (inactive)

# — PubChem BioAssay
